Assay results from ChEMBL document CHEMBL1143691, “Unusual naphthoquinone derivatives from the twigs of Avicennia marina” (2007).
Converted amounts (≈) assume the structure as drawn.

Experiments:
Assay type in all cases: functional
Candida albicans = test: Antimicrobial activity against Candida albicans BMSY 212 by micro-broth dilution method
How it was run: (§1)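 MIC by microbroth dilution following National Committee for Clinical Laboratory Standards guidelines; values are the mean of three independent experiments. Ciprofloxacin served as the antibacterial reference and amphotericin B as the antifungal reference.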

[1] = test system: Mycolicibacterium smegmatis; test: Antimicrobial activity against Mycobacterium smegmatis SG 987 by microbroth dilution method; how it was run: as §1
Mycolicibacterium aurum = test: Antimicrobial activity against Mycobacterium aurum SB 66 by micro-broth dilution method; how it was run: as §1
Mycolicibacterium vaccae = test: Antimicrobial activity against Mycobacterium vaccae IMET 10670 by microbroth dilution method; how it was run: as §1
[2] = test system: Mycolicibacterium fortuitum; test: Antimicrobial activity against Mycobacterium fortuitum B by micro-broth dilution method; how it was run: as §1
Staphylococcus aureus = test: Antimicrobial activity against methicillin-resistant Staphylococcus aureus 134/93 by micro-broth dilution method
How it was run: (§2)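 MIC determined by microbroth dilution following NCCLS (National Committee for Clinical Laboratory Standards) guidelines. Each value is the mean of three independent experiments.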

Enterococcus faecalis = test: Antimicrobial activity against vancomycin-resistant Enterococcus faecalis 1528 by micro-broth dilution method; how it was run: as §2
L929 = test: Antiproliferative activity against mouse L929 cells
K562 = test: Antiproliferative activity against human K562 cells
HeLa = test: Cytotoxicity against human HeLa cells
How it was run: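 Cytotoxicity in HeLa human cervix carcinoma cells (DSM ACC 57). Reported as CC50, the concentration that kills 50% of treated cells.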

Row | GI50 (K562) | Compound | MIC (Candida albicans) | MIC [1] | MIC (Mycolicibacterium aurum) | MIC (Mycolicibacterium vaccae) | MIC [2] | MIC (Staphylococcus aureus) | MIC (Enterococcus faecalis) | GI50 (L929) | CC50 (HeLa)
1 | > 10 µg/mL | COc1c2c(c(OC)c3ccccc13)O[C@H](C(C)(C)O)C2 [AVICENOL C] |  |  |  |  |  |  |  | > 10 µg/mL | > 10 µg/mL
2 | 0.01 µg/mL (≈ 0.0117 µM) | CC(=O)O[C@H]1C(=O)[C@@]2(C)[C@H]([C@H](OC(=O)c3ccccc3)[C@]3(O)C[C@H](OC(=O)[C@H](O)[C@@H](NC(=O)c4ccccc4)c4ccccc4)C(C)=C1C3(C)C)[C@]1(OC(C)=O)CO[C@@H]1C[C@@H]2O [PACLITAXEL] |  |  |  |  |  |  |  | 0.1 µg/mL (≈ 0.117 µM) | 0.01 µg/mL (≈ 0.0117 µM)
3 | > 10 µg/mL | COc1c2c(c(OC)c3ccccc13)[C@H](O)[C@@H](C(C)(C)O)O2 [AVICENOL A] |  |  |  |  |  |  |  | > 10 µg/mL | > 10 µg/mL
4 | > 10 µg/mL | COC(=O)c1ccccc1/C(OC)=C1/C[C@@H](C(C)(C)O)OC1=O [AVICENNONE A] |  |  |  |  |  |  |  | > 10 µg/mL | > 10 µg/mL

Second part, the compound before the results:

Row | Compound | GI50 (K562) | MIC (Candida albicans) | MIC [1] | MIC (Mycolicibacterium aurum) | MIC (Mycolicibacterium vaccae) | MIC [2] | MIC (Staphylococcus aureus) | MIC (Enterococcus faecalis) | GI50 (L929) | CC50 (HeLa)
5 | C[C@@H]1[C@H](O)[C@@H](C)/C=C/C=C/C=C/C=C/C=C/C=C/C=C/[C@H](O[C@@H]2O[C@H](C)[C@@H](O)[C@H](N)[C@@H]2O)C[C@@H]2O[C@](O)(C[C@@H](O)C[C@@H](O)[C@H](O)CC[C@@H](O)C[C@@H](O)CC(=O)O[C@H]1C)C[C@H](O)[C@H]2C(=O)O [AMPHOTERICIN B] |  | < 0.05 µg/mL |  |  |  |  |  |  |  | 
6 | O=C(O)c1cn(C2CC2)c2cc(N3CCNCC3)c(F)cc2c1=O [CIPROFLOXACIN] |  |  | 0.4 µg/mL (≈ 1.21 µM) | < 0.05 µg/mL | 0.2 µg/mL (≈ 0.604 µM) | 0.2 µg/mL (≈ 0.604 µM) | 12.5 µg/mL (≈ 37.7 µM) | 0.8 µg/mL (≈ 2.41 µM) |  | 
7 | CC(C)(O)c1cc2c(o1)C(=O)c1ccccc1C2=O [AVICEQUINONE C] | 1.1 µg/mL (≈ 4.29 µM) | 12.5 µg/mL (≈ 48.8 µM) | 6.25 µg/mL (≈ 24.4 µM) | 6.25 µg/mL (≈ 24.4 µM) | 6.25 µg/mL (≈ 24.4 µM) | 12.5 µg/mL (≈ 48.8 µM) | 6.25 µg/mL (≈ 24.4 µM) | 50 µg/mL (≈ 195 µM) | 0.8 µg/mL (≈ 3.12 µM) | 3.2 µg/mL (≈ 12.5 µM)
8 | CC(C)(O)[C@@H]1CC2=C(O1)C(=O)c1ccccc1C2=O [STENOCARPOQUINONE B] | 0.2 µg/mL (≈ 0.774 µM) | 12.5 µg/mL (≈ 48.4 µM) | 12.5 µg/mL (≈ 48.4 µM) | 12.5 µg/mL (≈ 48.4 µM) | 6.25 µg/mL (≈ 24.2 µM) | 25 µg/mL (≈ 96.8 µM) | 12.5 µg/mL (≈ 48.4 µM) | 25 µg/mL (≈ 96.8 µM) | 1.2 µg/mL (≈ 4.65 µM) | 4.3 µg/mL (≈ 16.6 µM)
9 | CC(C)(O)[C@H]1OC2=C(C(=O)c3ccccc3C2=O)[C@@H]1O [AVICEQUINONE A] |  | 12.5 µg/mL (≈ 45.6 µM) | 12.5 µg/mL (≈ 45.6 µM) | 12.5 µg/mL (≈ 45.6 µM) | 12.5 µg/mL (≈ 45.6 µM) | 12.5 µg/mL (≈ 45.6 µM) | 6.25 µg/mL (≈ 22.8 µM) | 50 µg/mL (≈ 182 µM) |  | 
